In brackets after ≈: the same amount, converted by molar mass. Activity calls are given as the source filed them. The rule behind the calls is not given here.
Assays:
Cytochrome P450 3A4 = Cytochrome P450 3A4 (Homo sapiens, UniProt P08684); test: Inhibition of CYP3A4; type: ADME
Rattus norvegicus [1] = test: Antidiabetic activity in diet-induced obese Sprague-Dawley rat assessed as effect on insulin level at 3 mg/kg, po administered once daily for 3 weeks measured after 30 mins by OGTT; type: functional, organism-based; design: dose 3 mg/kg
Procedure, shortened: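 DIO rats (n = 10/group) on high fat diet, dosed po once daily in Klucel suspension for 3 weeks. On day 21 an oral glucose challenge of 2 g/kg was given, and plasma insulin was measured at the 30 min time point.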

Rattus norvegicus [2] = test: Antidiabetic activity in diet-induced obese Sprague-Dawley rat assessed as decrease in glucose excursion at 3 mg/kg, po administered once daily for 3 weeks by OGTT; type: functional; design: scale not given: the % may be the effect or the level left
Procedure, shortened: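 Male Sprague-Dawley DIO rats (n = 10/group), 550–650 g, reverse light/dark cycle, high fat diet from 7 weeks of age; dosed po once daily in Klucel suspension.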

[3] = Solubility of the compound at mp 217 degC; type: physicochemical

Chain of Cytochrome P450 3A4 (P08684 whole entry): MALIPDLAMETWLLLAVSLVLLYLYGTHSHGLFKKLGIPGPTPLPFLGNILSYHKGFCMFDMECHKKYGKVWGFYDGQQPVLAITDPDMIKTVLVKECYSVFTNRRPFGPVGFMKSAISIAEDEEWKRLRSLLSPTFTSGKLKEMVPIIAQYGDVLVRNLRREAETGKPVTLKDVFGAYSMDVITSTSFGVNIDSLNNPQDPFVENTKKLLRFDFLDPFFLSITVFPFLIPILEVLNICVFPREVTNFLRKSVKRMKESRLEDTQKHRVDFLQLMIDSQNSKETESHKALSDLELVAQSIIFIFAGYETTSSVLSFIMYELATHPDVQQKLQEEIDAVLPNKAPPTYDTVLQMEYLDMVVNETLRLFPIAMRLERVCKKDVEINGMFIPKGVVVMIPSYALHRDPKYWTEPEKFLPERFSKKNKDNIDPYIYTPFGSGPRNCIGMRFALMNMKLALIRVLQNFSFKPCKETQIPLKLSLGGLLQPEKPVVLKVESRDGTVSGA

IC50 (Cytochrome P450 3A4): > 50 µM | solubility [3]: 15.4 µg/mL (≈ 27 µM)
SMILES: O=C(Nc1ccc(C2CCN(C(=O)[C@H]3CC[C@H](C(=O)O)CC3)CC2)cc1)c1nc(-c2ccccc2)oc1C(F)(F)F
Activity (Rattus norvegicus [1]): inactive | Activity (Rattus norvegicus [2]): 15%

Reference: ChEMBL document CHEMBL1764953, “Discovery of orally active carboxylic acid derivatives of 2-phenyl-5-trifluoromethyloxazole-4-carboxamide as potent diacylglycerol acyltransferase-1 inhibitors for the potential treatment of obesity and diabetes” (J Med Chem, 2011)
